Measurements published in article PMC5680101 (The journal of physical chemistry. B, 2017).
Values joined by “and” are separate entries in the source; they are usually repeats but may differ in a detail not shown here. Equal entries are not always repeated. Where two headings read alike, the source gives them in different places.

Tests used:
Assay type in all cases: binding, E. coli
OmpG = OmpG (Escherichia coli, UniProt P76045, D245C); test: biochemical; conditions: for q (slope factor or transition steepness): calculated at the midpoint of the dissociation phase; for ΔRh: decrease in hydrodynamic radius as a result of detergent desolvation; for p (Hill coefficient): four-parameter Hill fit; for rmax: maximum anisotropy at detergent concentrations above the CMC; for rmax / rmin: pH 7.4; for Rh max: maximum hydrodynamic radius of the proteomicelle; for rmin: minimum anisotropy, extrapolated for the lowest detergent concentration; for Dr fast: rotational diffusion coefficient under desolvation conditions; for Dr slow: rotational diffusion coefficient under solvation conditions; for ΔG: ΔG = RT ln Kd
Chain of OmpG (P76045 22-301 D245C): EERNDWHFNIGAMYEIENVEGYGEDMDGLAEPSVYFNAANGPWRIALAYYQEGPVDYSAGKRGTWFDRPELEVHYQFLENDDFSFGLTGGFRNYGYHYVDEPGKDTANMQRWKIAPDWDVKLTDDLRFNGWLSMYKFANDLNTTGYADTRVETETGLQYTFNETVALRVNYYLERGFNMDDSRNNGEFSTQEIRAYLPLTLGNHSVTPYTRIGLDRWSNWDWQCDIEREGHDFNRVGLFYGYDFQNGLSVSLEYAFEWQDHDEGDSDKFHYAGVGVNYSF

FhuA ΔC/Δ5L = FhuA ΔC/Δ5L (Escherichia coli, UniProt P06971, DEL561-566/INS560[…], form not given); conditions: for q (slope factor or transition steepness): calculated at the midpoint of the dissociation phase; for ΔRh: decrease in hydrodynamic radius as a result of detergent desolvation; for p (Hill coefficient): four-parameter Hill fit; for p (Hill coefficient) / Kd: pH 7.4, 24°C; for Kd: read-out: Kd (apparent dissociation constant), midpoint of dose-dependent dissociation phase; for ΔG: ΔG = RT ln Kd
Chain of FhuA ΔC/Δ5L (P06971 194-747, stated change not applied): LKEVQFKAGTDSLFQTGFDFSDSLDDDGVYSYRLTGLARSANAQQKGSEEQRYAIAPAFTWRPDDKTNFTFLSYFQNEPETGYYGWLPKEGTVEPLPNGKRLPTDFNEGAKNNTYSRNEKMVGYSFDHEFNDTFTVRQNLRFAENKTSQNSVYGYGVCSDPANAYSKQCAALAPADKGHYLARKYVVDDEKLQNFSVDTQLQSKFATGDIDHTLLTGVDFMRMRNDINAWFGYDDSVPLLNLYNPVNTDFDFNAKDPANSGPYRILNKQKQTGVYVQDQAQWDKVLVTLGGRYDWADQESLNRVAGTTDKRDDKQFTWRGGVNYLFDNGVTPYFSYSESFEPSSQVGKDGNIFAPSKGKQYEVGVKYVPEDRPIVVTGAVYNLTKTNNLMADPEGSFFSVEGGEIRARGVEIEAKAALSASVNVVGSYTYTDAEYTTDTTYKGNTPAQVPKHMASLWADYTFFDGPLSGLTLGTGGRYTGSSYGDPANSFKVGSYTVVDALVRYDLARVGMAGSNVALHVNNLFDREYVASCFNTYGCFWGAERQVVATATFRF

FhuA ΔC/Δ5L_25N = FhuA ΔC/Δ5L_25N (Escherichia coli, UniProt P06971); conditions: for rmax: maximum anisotropy at detergent concentrations above the CMC; for rmax / rmin: pH 7.4; for rmin: minimum anisotropy, extrapolated for the lowest detergent concentration; for Dr fast: rotational diffusion coefficient under desolvation conditions; for Dr slow: rotational diffusion coefficient under solvation conditions
Chain of FhuA ΔC/Δ5L_25N (P06971 194-747, stated change not applied): as above

FhuA ΔC/Δ7L_30N = FhuA ΔC/Δ7L_30N (Escherichia coli, UniProt P06971); conditions: for rmax: maximum anisotropy at detergent concentrations above the CMC; for rmax / rmin: pH 7.4; for rmin: minimum anisotropy, extrapolated for the lowest detergent concentration; for Dr fast: rotational diffusion coefficient under desolvation conditions; for Dr slow: rotational diffusion coefficient under solvation conditions
Chain of FhuA ΔC/Δ7L_30N (P06971 194-747, stated change not applied): as above

acidic β-barrel proteins = test: steady-state FP anisotropy, detergent desolvation, acidic β barrels; conditions: physiological pH
How it was run: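 Acidic β-barrels: FhuA ΔC/Δ5L, with a GS-rich single-Cys loop replacing turn T7, labeled with Texas Red C2 maleimide in 6 M Gdm-HCl. OmpG D224C labeled in 8 M urea at 1:20 protein:dye. Detergent-refolded protein diluted into wells of varying detergent spanning the CMC, 28 nM final protein. 15 min equilibration, kinetic steady-state anisotropy read, 24 h endpoints covered at 4°C.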

basic β-barrel proteins = test: steady-state FP anisotropy, detergent desolvation, basic β barrels
How it was run: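 Basic FhuA variants, C-terminal His6, labeled with 200 μM Texas Red C2 maleimide overnight at room temperature in 6 M Gdm-HCl. Denatured protein refolded by 50-fold dilution into 200 mM NaCl, 50 mM HEPES, pH 7.4, 4°C, detergent above CMC. Then diluted into wells of varying detergent, 28 nM final protein. 15 min equilibration, kinetic anisotropy read, 24 h endpoints at 4°C.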

[1] = 200 mM NaCl, 50 mM HEPES, pH 7.4, 24°C
[2] = maximum anisotropy at detergent concentrations above the CMC, 200 mM NaCl, 50 mM HEPES, pH 7.4
[3] = maximum hydrodynamic radius of the proteomicelle
[4] = minimum anisotropy, extrapolated for the lowest detergent concentration, 200 mM NaCl, 50 mM HEPES, pH 7.4
[5] = rotational diffusion coefficient under desolvation conditions
[6] = rotational diffusion coefficient under solvation conditions
[7] = calculated at the midpoint of the dissociation phase
[8] = decrease in hydrodynamic radius as a result of detergent desolvation
[9] = four-parameter Hill fit, 200 mM NaCl, 50 mM HEPES, pH 7.4, 24°C
[10] = read-out: Kd (apparent dissociation constant), midpoint of dose-dependent dissociation phase, 200 mM NaCl, 50 mM HEPES, pH 7.4, 24°C
[11] = anisotropy determined in 6 M Gdm-HCl

## CCCCCCCCCCO[C@@H]1O[C@H](CO)[C@@H](O[C@H]2O[C@H](CO)[C@@H](O)[C@H](O)[C@H]2O)[C@H](O)[C@H]1O [DM, n-decyl-β-D-maltoside]
OmpG
  Kd: 1800 ± 400 µM
  q (slope factor or transition steepness): 0.064 mM⁻¹
  ΔRh: 0.95 ± 0.04 nm
  Rh max: 2.6 nm
  Dr fast: 3.5 ± 0.2 10^7 s^−1
  Dr slow: 0.89 ± 0.02 10^7 s^−1
  ΔG: -3.7 ± 0.1 kcal/mol
OmpG; [1]
  p (Hill coefficient): 4.1 ± 1.2
OmpG; 200 mM NaCl, 50 mM HEPES
  rmax: 0.327 ± 0.001
  rmin: 0.214 ± 0.005
FhuA ΔC/Δ5L
  q (slope factor or transition steepness): 0.072 mM⁻¹
  ΔRh: 1.6 ± 0.1 nm
  ΔG: -3.8 ± 0.1 kcal/mol
FhuA ΔC/Δ5L; 200 mM NaCl, 50 mM HEPES
  p (Hill coefficient): 3.5 ± 0.5
  Kd: 1700 ± 100 µM
FhuA ΔC/Δ5L; [2]
  rmax: 0.360 ± 0.001
FhuA ΔC/Δ5L; [3]
  Rh max: 3.3 nm
FhuA ΔC/Δ5L; [4]
  rmin: 0.219 ± 0.005
FhuA ΔC/Δ5L; [5]
  Dr fast: 3.3 ± 0.2 10^7 s^−1
FhuA ΔC/Δ5L; [6]
  Dr slow: 0.44 ± 0.01 10^7 s^−1
FhuA ΔC/Δ5L_25N; [7]
  q (slope factor or transition steepness): 1.30 mM⁻¹
FhuA ΔC/Δ5L_25N; [8]
  ΔRh: 1.5 ± 0.1 nm
FhuA ΔC/Δ5L_25N; [9]
  p (Hill coefficient): 27 ± 3
FhuA ΔC/Δ5L_25N; 200 mM NaCl, 50 mM HEPES
  rmax: 0.343 ± 0.002
  rmin: 0.166 ± 0.003
FhuA ΔC/Δ5L_25N; [3]
  Rh max: 3.0 nm
FhuA ΔC/Δ5L_25N; [10]
  Kd: 900 ± 100 µM
FhuA ΔC/Δ5L_25N
  Dr fast: 5.6 ± 0.2 10^7 s^−1
  Dr slow: 0.66 ± 0.03 10^7 s^−1
FhuA ΔC/Δ5L_25N; ΔG = RT ln Kd
  ΔG: -4.1 ± 0.1 kcal/mol
FhuA ΔC/Δ7L_30N; [7]
  q (slope factor or transition steepness): 1.07 mM⁻¹
FhuA ΔC/Δ7L_30N; [8]
  ΔRh: 1.0 ± 0.1 nm
FhuA ΔC/Δ7L_30N; [9]
  p (Hill coefficient): 27 ± 6
FhuA ΔC/Δ7L_30N; 200 mM NaCl, 50 mM HEPES
  rmax: 0.312 ± 0.001
  rmin: 0.168 ± 0.007
FhuA ΔC/Δ7L_30N; [3]
  Rh max: 2.4 nm
FhuA ΔC/Δ7L_30N; [10]
  Kd: 900 ± 100 µM
FhuA ΔC/Δ7L_30N
  Dr fast: 1.0 ± 0.1 10^7 s^−1
  Dr slow: 5.5 ± 0.4 10^7 s^−1
FhuA ΔC/Δ7L_30N; ΔG = RT ln Kd
  ΔG: -4.1 ± 0.1 kcal/mol
Acidic β-barrel proteins
  Kd: ~1800 µM
Basic β-barrel proteins; basic FhuA proteins, pH 7.4
  Hill cooperativity p: ~ 27
Basic β-barrel proteins; physiological pH
  Kd: ~900 µM

## Cl.N=C(N)N [Gdm-HCl, guanidinium hydrochloride]
FhuA ΔC/Δ5L; [11]
  rmax: ~0.16
  rmin: ~0.16
FhuA ΔC/Δ5L; fully unfolded, most rotationally diffusive protein in 6 M Gdm-HCl
  basal (minimum) anisotropy readout, r1: 0.16 and ~ 0.16
FhuA ΔC/Δ5L; in 6 M Gdm-HCl
  Dr fast: ~6.0 10^7 s^−1
  Dr slow: ~6.0 10^7 s^−1
  Rh max: 1.4 nm

## CCCCCCCCO[C@@H]1O[C@H](CO)[C@@H](O)[C@H](O)[C@H]1O [OG, n-octyl-β-D-glucoside]
OmpG
  q (slope factor or transition steepness): 0.017 mM⁻¹
  ΔRh: 1.0 ± 0.1 nm
  Rh max: 2.4 nm
  Dr fast: 6.4 ± 0.1 10^7 s^−1
  Dr slow: 1.2 ± 0.1 10^7 s^−1
  ΔG: -2.7 ± 0.1 kcal/mol
OmpG; [1]
  p (Hill coefficient): 4.9 ± 0.5
OmpG; 200 mM NaCl, 50 mM HEPES
  rmax: 0.306 ± 0.001
  rmin: 0.153 ± 0.002
OmpG; [10]
  Kd: 11000 ± 1000 µM
FhuA ΔC/Δ5L; acidic FhuA proteins refolded in detergent
  anisotropy signal: ~ 0.3
FhuA ΔC/Δ5L
  q (slope factor or transition steepness): 0.013 mM⁻¹
  ΔRh: 0.80 ± 0.02 nm
  ΔG: -2.5 ± 0.1 kcal/mol
FhuA ΔC/Δ5L; 200 mM NaCl, 50 mM HEPES
  p (Hill coefficient): 5.3 ± 0.9
  Kd: 13000 ± 1000 µM
FhuA ΔC/Δ5L; [2]
  rmax: 0.291 ± 0.002
FhuA ΔC/Δ5L; [3]
  Rh max: 2.2 nm
FhuA ΔC/Δ5L; [4]
  rmin: 0.162 ± 0.002
FhuA ΔC/Δ5L; [5]
  Dr fast: 5.8 ± 0.1 10^7 s^−1
FhuA ΔC/Δ5L; [6]
  Dr slow: 1.5 ± 0.1 10^7 s^−1
FhuA ΔC/Δ5L_25N; 200 mM NaCl, 50 mM HEPES
  rmax: ~0.17
  rmin: ~0.15
FhuA ΔC/Δ5L_25N
  Dr fast: ~6.6 10^7 s^−1
  Dr slow: ~5.2 10^7 s^−1
FhuA ΔC/Δ7L_30N; 200 mM NaCl, 50 mM HEPES
  rmax: ~0.17
  rmin: ~0.15
FhuA ΔC/Δ7L_30N
  Dr fast: ~6.6 10^7 s^−1
  Dr slow: ~5.2 10^7 s^−1

## CCCCCCCCCCCCOS(=O)(=O)[O-].[Na+] [SDS]
FhuA ΔC/Δ5L; in 40 mM SDS
  minimum anisotropy value, r0: ~ 0.16
